ChEMBL document CHEMBL1121953, “Carbon-7 substituted actinomycin D analogues as improved antitumor agents: synthesis and DNA-binding and biological properties” (J Med Chem, 1982)
In brackets after ≈: the same amount, converted by molar mass. Blank lines part the entries; values can stand above or below the compound they belong to.

Assays:
[1] = test system: P388; experiment: Antitumor activity against P-388 lymphocytic leukemia in CDF1 hybrid male mice measured as median survival time ( 0.6 mg/kg),ip; type: functional, Mus musculus
In short: (§1)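 Male CDF1 mice (18-23 g) were inoculated ip with 10⁶ P-388 cells on day 0. Drug was given ip in 10% dimethyl sulfoxide-saline on days 1, 5 and 9. Test solutions were kept at 0-4 °C, protected from light, and checked periodically for stability and homogeneity by TLC and HPLC. Read-out was survival, median survival time, increase in life span and tumor-free cures per 7 animals.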

[2] = species on record: Homo sapiens; experiment: (§2) In vitro growth inhibitory activity against human lymphoblastic leukemia cells; type: functional; conditions: read-out: ID50 (the source's name)
In short: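 Human CCRF-CEM lymphoblastic leukemia cells were used in log-phase growth. Compounds were dissolved in Me2SO, and the final growth medium contained 1% Me2SO. Test solution homogeneity was checked by TLC and HPLC at each test.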

[3] = test system: P388; experiment: Antitumor activity against P-388 lymphocytic leukemia in CDF1 hybrid male mice measured as percent increase in lifespan( 1.2 mg/kg),ip; type: functional; conditions: Mus musculus; in short: as §1
[4] = test system: P388; experiment: Antitumor activity against P-388 lymphocytic leukemia in CDF1 hybrid male mice measured as percent increase in lifespan( 0.15 mg/kg),ip; type: functional; conditions: Mus musculus; in short: as §1
[5] = test system: P388; experiment: Minimum effective dose was determined compared to 7-(2,3-Epoxypropoxy)-actinomycin D against P-388 leukemia in mice(3 days); type: functional, Mus musculus; set-up: unit: mg/kg
In short: (§3)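 MED was the dose (mg/kg) giving a 40% increase in life span over control in mice bearing ip P-388 leukemia. Drug was given ip in 10% dimethyl sulfoxide-saline on a q4d 1, 5, 9 (three injections) or qd 1-4 (four injections) schedule.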

[6] = test system: P388; experiment: Antitumor activity against P-388 lymphocytic leukemia in CDF1 hybrid male mice measured as percent increase in lifespan(0.3 mg/kg),ip; type: functional, Mus musculus; in short: as §1
[7] = test system: P388; experiment: Number of mice with P-388 lymphocytic leukemia cured.( 0.6 mg/kg),ip; 0/7; type: functional, Mus musculus
[8] = test system: P388; experiment: Number of mice with P-388 lymphocytic leukemia cured.( 0.3 mg/kg),ip; 0/7; type: functional, Mus musculus
[9] = test system: P388; experiment: Minimum effective dose was determined compared to 7-(2,3-Epoxypropoxy)-actinomycin D against P-388 leukemia in mice(4 days); type: functional, Mus musculus; in short: as §3
[10] = test system: P388; experiment: Number of mice with P-388 lymphocytic leukemia cured(1.2 mg/kg),ip; 0/7; type: functional, Mus musculus; in short: as §1
[11] = test system: P388; experiment: Maximum tolerated dose was determined compared to 7-(2,3-Epoxypropoxy)-actinomycin D against P-388 leukemia in mice(3 days); type: functional, Mus musculus
In short: (§4)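 Tumor-free male CDF1 mice (18-23 g) received a broad dose range ip in 10% dimethyl sulfoxide-saline, either on days 1, 5, 9 (three injections) or on 4 successive days (qd 1-4). Deaths were recorded over 21 days. MTD was the dose lethal to 10% (LD10), taken from a plot of log dose vs percent mortality. Average of two experiments.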

[12] = test system: P388; experiment: Antitumor activity against P-388 lymphocytic leukemia in CDF1 hybrid male mice measured as percent increase in lifespan( 3 mg/kg),ip; type: functional; conditions: Mus musculus; in short: as §1
[13] = test system: P388; experiment: Antitumor activity against P-388 lymphocytic leukemia in CDF1 hybrid male mice measured as median survival time (0.15 mg/kg),ip; type: functional, Mus musculus; in short: as §1
[14] = test system: P388; experiment: Antitumor activity against P-388 lymphocytic leukemia in CDF1 hybrid male mice measured as percent increase in lifespan( 1.8 mg/kg),ip; type: functional; conditions: Mus musculus; in short: as §1
[15] = test system: P388; experiment: Antitumor activity against P-388 lymphocytic leukemia in CDF1 hybrid male mice measured as median survival time (0.3 mg/kg),ip; type: functional, Mus musculus; in short: as §1
[16] = test system: P388; experiment: Antitumor activity against P-388 lymphocytic leukemia in CDF1 hybrid male mice measured as median survival time (3 mg/kg),ip; type: functional, Mus musculus; in short: as §1
[17] = test system: P388; experiment: Number of mice with P-388 lymphocytic leukemia cured( 3 mg/kg),ip; 0/7; type: functional, Mus musculus; in short: as §1
[18] = test system: P388; experiment: Maximum tolerated dose was determined compared to 7-(2,3-Epoxypropoxy)-actinomycin D against P-388 leukemia in mice(4 days); type: functional, Mus musculus; in short: as §4
[19] = test system: P388; experiment: Number of mice with P-388 lymphocytic leukemia cured(0.15 mg/kg),ip.; 0/7; type: functional, Mus musculus; in short: as §1
[20] = test system: P388; experiment: Antitumor activity against P-388 lymphocytic leukemia in CDF1 hybrid male mice measured as percent increase in lifespan( 0.6 mg/kg),ip; type: functional; conditions: Mus musculus; in short: as §1
[21] = test system: P388; experiment: Number of mice with P-388 lymphocytic leukemia cured.(1.8 mg/kg),ip; 0/7; type: functional, Mus musculus
[22] = test system: P388; experiment: Antitumor activity against P-388 lymphocytic leukemia in CDF1 hybrid male mice measured as median survival time (1.8 mg/kg),ip; type: functional, Mus musculus; in short: as §1
[23] = test system: P388; experiment: Antitumor activity against P-388 lymphocytic leukemia in CDF1 hybrid male mice measured as median survival time ( 1.2 mg/kg),ip; type: functional, Mus musculus; in short: as §1
[24] = Therapeutic Index measured as the MTD/MED ratio compared to that of compound 3; conditions: read-out: Therapeutic index
In short: (§5)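 Therapeutic index is MTD/MED, with ip dosing in 10% dimethyl sulfoxide-saline on a qd 1-4 or q4d 1, 5, 9 schedule. MED is the dose giving a 40% increase in life span over control in P-388-bearing mice. MTD is the LD10 in tumor-free male CDF1 mice (18-23 g) over 21 days, read from a log dose vs. percent mortality plot and averaged over 2-3 experiments.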

[25] = Therapeutic Index measured as the MTD/MED ratio compared to that of compound 4; conditions: read-out: Therapeutic index; in short: as §5
[26] = species on record: Homo sapiens; experiment: as §2; type: functional; conditions: read-out: ID50 (the source's name); remark: listed apart in the source
In short: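 CCRF-CEM human lymphoblastic leukemia cells in log-phase growth; compounds dissolved in Me₂SO, final growth medium 1% Me₂SO.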

[27] = In vitro growth inhibitory activity for effect on melting temperature of DNA was determined
In short: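 DNA thermal denaturation; ΔTm = Tm of DNA-drug complex minus Tm of DNA. Drug 1.4×10⁻⁴ M, DNA (P) 1.4×10⁻³ M in 0.01 M phosphate buffer pH 7.0 with 5×10⁻³ M EDTA and 5% dimethyl sulfoxide.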

SMILES: Cc1c2oc3c(C)c(O)c(N)c(C(=O)N[C@@H]4C(=O)N[C@H](C(C)C)C(=O)N5CCC[C@H]5C(=O)N(C)CC(=O)N(C)[C@@H](C(C)C)C(=O)O[C@@H]4C)c3nc-2c(C(=O)N[C@@H]2C(=O)N[C@H](C(C)C)C(=O)N3CCC[C@H]3C(=O)N(C)CC(=O)N(C)[C@@H](C(C)C)C(=O)O[C@@H]2C)cc1=O [listing 1 of 2 here]
MST [1]: 21 days
IC50 [2]: 0.95 µg/mL (≈ 0.747 µM)
ILS at 1.2 mg/kg [3]: 127%
ILS at 0.15 mg/kg [4]: 10%
MED [5]: 0.275
ILS [6]: 55%
Cure [7]: 0
Cure [8]: 0
MED [9]: 0.2
Cure [10]: 0
MTD [11]: 4.2
ILS at 3 mg/kg [12]: 37%
MST [13]: 12 days
ILS at 1.8 mg/kg [14]: 136%
MST [15]: 17 days
MST [16]: 15 days
Cure [17]: 0
MTD [18]: 2
Cure [19]: 0
ILS at 0.6 mg/kg [20]: 89%
Cure [21]: 0
MST [22]: 26 days
MST [23]: 25 days

SMILES: Cc1c2oc3c(C)c(O)c(N)c(C(=O)N[C@@H]4C(=O)N[C@H](C(C)C)C(=O)N5CCC[C@H]5C(=O)N(C)CC(=O)N(C)[C@@H](C(C)C)C(=O)O[C@@H]4C)c3nc-2c(C(=O)N[C@@H]2C(=O)N[C@H](C(C)C)C(=O)N3CCC[C@H]3C(=O)N(C)CC(=O)N(C)[C@@H](C(C)C)C(=O)O[C@@H]2C)cc1=O [listing 2 of 2 here]
selectivity ratio [24]: 15
selectivity ratio [25]: 10

DNA melting temperature shift (ΔTm) [27]: 0 °C
SMILES: CCN(CC)C(=O)c1c2nc3c(C(=O)N(CC)CC)ccc(C)c3oc-2c(C)c(=O)c1N
IC50 [26]: ~10 µg/mL (≈ 22.8 µM)
